Measured values published in ChEMBL document CHEMBL4665728, “Synthesis and evaluation of 1,2,4-oxadiazole derivatives as potential anti-inflammatory agents by inhibiting NF-κB signaling pathway in LPS-stimulated RAW 264.7 cells” (Bioorg Med Chem Lett, 2020).
Activity calls are given as the source filed them. The rule behind the calls is not given here.

How the values were obtained:
[1] = Cytotoxicity against mouse RAW 264.7 assessed as cell viability at 20 uM incubated for 24 hrs by MTT assay (reference value: 100%); type: cell-based, RAW264.7; details: RAW 264.7 cells, read-out: Activity
Procedure, shortened: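 MTT viability of RAW264.7 cells at 20 µM, expressed as percent of DMSO vehicle control (100%); above 75% viability counted as non-toxic; doxorubicin used as control drug.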

[2] = test system: RAW264.7; assay: Antiinflammatory activity against mouse RAW264.7 cells assessed as inhibition of LPS-stimulated NO production at 20 uM relative to control; type: functional; parameters: scale not given: the % may be the effect or the level left
Procedure, shortened: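 NO production by RAW264.7 cells stimulated with LPS; inhibitory ratio expressed relative to the LPS-treated group.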

[3] = test system: RAW264.7; assay: Antiinflammatory activity against mouse RAW264.7 cells assessed as inhibition of LPS-stimulated NO production; type: functional, cell-based
Procedure, shortened: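 IC50 for inhibition of NO release by LPS-stimulated RAW264.7 macrophages; IC50 taken as the mean of three independent experiments.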

[4] = test system: RAW264.7; assay: Antiinflammatory activity against mouse RAW264.7 cells assessed as inhibition of TNFalpha-stimulated NF-kappaB activation by luciferase assay; type: functional, cell-based
[5] = test system: RAW264.7; assay: Antiinflammatory activity against mouse RAW264.7 cells assessed as reduction in LPS-induced TNFalpha mRNA expression at 3 to 6 uM incubated for 24 hrs by qRT-PCR analysis; type: functional, cell-based; details: dose microM 3-6, time 24.0 hrs
Procedure, shortened: (§1)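 Cells co-treated with compound at several concentrations plus LPS (1 µg/mL) for 24 h; IL-6, IL-1β and TNFα mRNA by qRT-PCR, expressed as ratio to reference gene; mean ± SD, n = 3.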

[6] = test system: RAW264.7; assay: Antiinflammatory activity against mouse RAW264.7 cells assessed as reduction in LPS-induced IL6 mRNA expression at 3 to 6 uM incubated for 24 hrs by qRT-PCR analysis; type: functional, cell-based; details: dose microM 3-6, time 24.0 hrs; procedure, shortened: as §1
[7] = test system: RAW264.7; assay: Antiinflammatory activity against mouse RAW264.7 cells assessed as inhibition of LPS-stimulated nuclear translocation of p65 at 20 uM preincubated for 1 hr followed by LPS addition and measured after 24 hrs by fluorescence microscopic method; type: functional, cell-based
Procedure, shortened: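 RAW264.7 cells pretreated 1 h, then stimulated with LPS (1 µg/mL) or vehicle for 24 h; p65 immunostained and localisation viewed in overlaid fluorescence images; three individual experiments.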

[8] = test system: RAW264.7; assay: Antiinflammatory activity against mouse RAW264.7 cells assessed as reduction in LPS-induced IL1beta mRNA expression at 3 to 6 uM incubated for 24 hrs by qRT-PCR analysis; type: functional, cell-based; details: dose microM 3-6, time 24.0 hrs; procedure, shortened: as §1
[9] = test system: RAW264.7; assay: Antiinflammatory activity against mouse RAW264.7 cells assessed as reduction in LPS-induced p65 phosphorylation at 3 to 6 uM incubated for 45 mins by Western blot analysis; type: functional, cell-based; details: dose microM 3-6, time 45.0 min
Procedure, shortened: (§2)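 RAW264.7 cells treated with a range of concentrations for 45 min; phospho-p65, p65, IκBα and β-actin detected by Western blot; three independent experiments.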

[10] = test system: RAW264.7; assay: Antiinflammatory activity against mouse RAW264.7 cells assessed as reduction in LPS-induced IkappaBalpha phosphorylation at 3 to 6 uM incubated for 45 mins by Western blot analysis; type: functional, cell-based; details: dose microM 3-6, time 45.0 min; procedure, shortened: as §2
[11] = test system: RAW264.7; assay: Antiinflammatory activity against mouse RAW264.7 cells assessed as degradation in LPS-induced IkappaBalpha phosphorylation at 3 to 6 uM incubated for 45 mins by Western blot analysis; type: functional, cell-based; details: dose microM 3-6, time 45.0 min; procedure, shortened: as §2
[12] = test system: RAW264.7; assay: Cytotoxicity against mouse RAW 264.7 assessed as reduction in cell viability up to 100 uM incubated for 24 hrs by MTT assay; type: cell-based; details: raw264.7, 24 h
Procedure, shortened: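 MTT viability of RAW264.7 cells across 0 to 100 µM, compared with vehicle control.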

[13] = test system: RAW264.7; assay: Antiinflammatory activity against mouse RAW264.7 cells assessed as inhibition of LPS-stimulated iNOS protein expression at 3 to 6 uM preincubated followed by LPS addition by Western blot analysis; type: functional, cell-based; details: dose microM 3-6
Procedure, shortened: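 iNOS protein in LPS-stimulated RAW264.7 cells detected by Western blotting; mean ± SD, n = 3.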

SMILES	viability at 24 h, 20 µM [1] [%]	Activity [2] [%]	further results
c1ccc(Cc2noc(-c3ccccc3)n2)cc1	89.6	39.33	
c1ccc(-c2nc(-c3ccncc3)no2)cc1	89	43.13	
C(=C\c1noc(-c2ccccc2)n1)/c1ccccc1	28.2		
c1ccc(-c2nc(-c3cccc4[nH]ccc34)no2)cc1	64.3	45.71	IC50 [3]: 27 µM; IC50 [4]: 13.8 µM
c1coc(-c2nc(-c3ccc4[nH]ccc4c3)no2)c1	99	86.6	Activity [5]: Dose-dependent effect; Activity [6]: Dose-dependent effect; Activity [7]: Active; Activity [8]: Dose-dependent effect; Activity [9]: Active; Activity [10]: Dose-dependent effect; Activity [11]: Dose-dependent effect; IC50 [3]: 12.8 µM; Activity [12]: Non-Toxic; Activity [13]: Active; IC50 [4]: 1.35 µM
Oc1ccc(-c2nc(-c3ccc4[nH]ccc4c3)no2)cc1	36.5		
Cc1ccc(-c2nc(-c3ccc4[nH]ccc4c3)no2)cc1	51.2		
c1ccc(-c2nc(Cc3cccc4ccccc34)no2)cc1	92.8	41.64	
Cc1ccccc1-c1nc(-c2ccc3[nH]ccc3c2)no1	85.3	47.22	
c1ccc(-c2nc(-c3ccc4ccccc4c3)no2)cc1	86.2	63.58	
c1cc2cc(-c3noc(C4CCOCC4)n3)ccc2[nH]1	95.7	2.75	
CC(C)C[C@H](NC(=O)[C@H](Cc1ccccc1)NC(=O)c1cnccn1)B(O)O [BORTEZOMIB]			IC50 [4]: 0.03 µM
C1=CCC(c2nc(-c3ccc4[nH]ccc4c3)no2)C1	24.3		
C[C@@H]1C[C@H]2[C@@H]3CCC4=CC(=O)C=C[C@]4(C)[C@@]3(F)[C@@H](O)C[C@]2(C)[C@@]1(O)C(=O)CO [DEXAMETHASONE]			IC50 [3]: 4.16 µM
COc1ccccc1-c1nc(-c2ccc3[nH]ccc3c2)no1	45		
C#Cc1ccc(-c2nc(-c3ccc4[nH]ccc4c3)no2)cc1	23.6		

SMILES	viability at 24 h, 20 µM [1] [%]	Activity [2] [%]	further results
c1ccc(-c2nc(Cc3cccs3)no2)cc1	85.2	48.24	
c1cc2cc(-c3noc(C4CCC4)n3)ccc2[nH]1	85.4	57.58	
Fc1cccc(-c2nc(-c3ccc4[nH]ccc4c3)no2)c1	17.2		
COc1ccc(-c2nc(-c3ccc4[nH]ccc4c3)no2)cc1	41.3		
c1ccc(-c2nc(-c3ccc4[nH]ccc4c3)no2)cc1	79.4	46.76	
c1cc2cc(-c3noc(C4CCCCC4)n3)ccc2[nH]1	68.8		
COc1cccc(-c2nc(-c3ccc4[nH]ccc4c3)no2)c1	88.1	53.94	
c1ccc(-c2nc(-c3cnccn3)no2)cc1	46.2		
c1ccc(-c2nc(-c3ccc4cc[nH]c4c3)no2)cc1	31		
CSc1ccc(-c2nc(-c3ccc4[nH]ccc4c3)no2)cc1	22.8		
Fc1ccc(-c2nc(-c3ccc4[nH]ccc4c3)no2)cc1	16.8		
Fc1ccccc1-c1nc(-c2ccc3[nH]ccc3c2)no1	26.4		
c1ccc(-c2nc(C3CCCC3)no2)cc1	85.4	34.28	
c1ccc(-c2nc(-c3cccc4ccccc34)no2)cc1	90.4	59.89	
c1ccc(-c2nc(-c3c[nH]c4ccccc34)no2)cc1	11.6		
c1ccc(-c2noc(-c3ccccc3)n2)cc1	42.1		
